An excerpt weighted towards active compounds, which were near 2% of everything screened.
AI-2 QS mod – modulates the Vibrio harveyi AI-2 quorum sensing system; Vibrio harveyi JMH597 AI-2 luminescence/OD600 ratio, 9 h; hits give low values; strain lacks LuxN and CqsS sensors; 0 = neutral-control median; activity change, % at 7.5 µM; actives 0.4% (n = 300,000); in the data active means activity change below about -75%, passing the limit was not always enough; inconclusive means no clear call, values can overlap the other calls;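 further: luminescence divided by OD600 gain over 9 h not by final OD600 alone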
T cruzi repl – T. cruzi replication inhibition; T. cruzi beta-gal in NIH3T3, luminescence, 90 h; inhibition, % (test concentration not listed); actives 1.4% (n = 300,000);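 active means mean inhibition across valid replicates above about 55%, limit read from the data; inconclusive means mean below that limit but half or more replicates reach it; inactive means mean below it, under half of replicates reach it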;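 further: signal also drops with host cell toxicity which is not excluded here; higher percent means less beta-gal luminescence so fewer parasites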
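Read-out: Parasite load inhibition, % | Test system: Mouse NIH/3T3 fibroblasts infected with β-gal-expressing T. cruzi Tulahuen C4 | Amount: 5,000 cells/well | Medium: DMEM, 2% fetal bovine serum | Signal: GalScreen β-gal luminescence, detergent lysis, 60 min | Timing: 3 h attach, ≥90 h co-culture | Also added: Tulahuen C4 trypomastigotes, 5000/well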
HIF act – HIF pathway transcriptional activation; U2OS HRE-luciferase reporter, luminescence; normalized: DMSO 0%, desferrioxamine 100%; actives 0.32% (n = 300,000); activation, % at 7.5 µM (by protocol);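 active means mean activation of at least 10% of the iron chelator positive control signal, with at least half of replicates also reaching 10%; inconclusive means mean and replicate majority disagree about reaching 10%; inactive means mean and most replicates under 10%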
ARNT-TACC3 inh – disruptors of human ARNT/TACC3 interaction | inhibition, % at 9.99 µM | AlphaScreen His-ARNT PAS-B/GST-TACC3 binding, luminescence; TACC3 fragment carries E629A point mutation | actives 0.66% (n = 390,000) | Q9Y6A5;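 active means mean inhibition of replicates at least 50% and at least half of replicates each reaching 50%; inconclusive means half or more replicates reach 50% but mean below 50%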
Numbers stand for hits; - = inactive; ? = inconclusive; . = no result shown.

SMILES	AI-2 QS mod	T cruzi repl	HIF act	ARNT-TACC3 inh
O=C(N/N=C/c1ccccc1O)c1cc[n+]([O-])cc1	-	-	-	63
Cc1noc(C)c1NC(=O)N(C)C[C@H]1Oc2ncc(C#CC3CCCC3)cc2C(=O)N([C@H](C)CO)C[C@H]1C	.	.	.	-
Cc1cccc2sc(NC(=O)C3CCN(S(=O)(=O)c4cc([N+](=O)[O-])ccc4Cl)CC3)nc12	-	68	-	-
COCC(=O)Nc1ccc2c(c1)C(=O)N(C)C[C@H](OC)[C@H](C)CN(Cc1cccnc1)[C@H](C)CO2	.	.	.	-
O=C(NC(=S)NCc1cccnc1)c1cccc2ccccc12	-	63	-	-
C[C@@H](O)C#Cc1ccc2c(c1)O[C@H](CN(C)C(=O)C1CCC1)[C@@H](C)CN([C@@H](C)CO)S2(=O)=O	.	.	.	-
C/C=C/c1ccc2c(c1)O[C@H](CN(C)Cc1ccccn1)[C@H](C)CN([C@@H](C)CO)S2(=O)=O	.	.	.	-
O=S(=O)(N[C@H]1CC[C@@H](CCn2cc(-c3cccnc3)nn2)O[C@@H]1CO)c1ccc(F)cc1	.	.	.	-
C/C(=N\Nc1ccc2nncn2n1)c1ccccn1	?	63	129	.
c1ccc(N2CCN(c3ccccc3)C2c2cccnc2)cc1	-	-	-	-
COc1ccc(-c2cc(CS(=O)(=O)c3ccccc3)on2)cc1	-	-	-	-
CCCC(=O)Nc1ccc2c(c1)OC[C@@H](C)N(Cc1ccc(F)cc1)C[C@H](C)[C@@H](OC)CN(C)C2=O	.	.	.	-
C[C@H](CO)N1C[C@H](C)[C@H](CN(C)S(=O)(=O)c2ccc(F)cc2)Oc2c(NC(=O)Nc3ccc(F)cc3)cccc2C1=O	.	.	.	-
CC(=Nc1ccccc1)C1=C(O)C(Cc2ccccc2)NC1=O (centres undefined)	.	.	.	-
O=C(Nc1nc(-c2ccccc2)c(-c2ccccc2)o1)c1ccc(F)cc1	-	-	-	46
CC(C)(C)c1ccc(COC(=O)Nc2ccc(F)cc2)cc1	-	-	-	-
O=C(O)CCCCCCCCc1cn(Cc2ccc(C(=O)c3ccccc3)cc2)nn1	-	56	-	-
Cc1ccc(S(=O)(=O)c2nc(NCc3ccc4c(c3)OCO4)sc2Cl)cc1	-	61	-	-
O=c1c2ccc([N+](=O)[O-])cc2ncn1CCOc1ccc(Cl)cc1	-	63	-	-
CCC[N+]1(CC#CCC(c2ccccc2)c2ccccc2)CCCCC1	-	63.6	-	-
Cc1ccc(CNc2ccc3c(c2)OCO3)cc1	-	82	-	-
COc1ccc(CCN2CCCC(CN(C)C(=O)c3cc(C)oc3C)C2)cc1 (centres undefined)	-	63	-	-
O=c1oc2ccccc2c(O)c1Cc1cc(Cl)c2cccnc2c1O	-	-	-	-
COc1ccc(CN(C)C[C@H]2Oc3ccc(NC(=O)CCN4CCOCC4)cc3C(=O)N([C@H](C)CO)C[C@@H]2C)cc1	.	.	.	-
CNC[C@@H]1Oc2c(NC(=O)NC(C)C)cccc2C(=O)N([C@H](C)CO)C[C@@H]1C	.	.	.	-
SMILES	AI-2 QS mod	T cruzi repl	HIF act	ARNT-TACC3 inh
O=C(Nc1ccc(F)cc1)N1C[C@@H]2[C@H](c3ccccc31)[C@H](CO)N2C(=O)c1ccccn1	.	.	.	-
CCn1cc(Cl)c(C(=O)N2N=C(c3ccc4ccccc4c3)CC2c2ccccc2O)n1 (centres undefined)	-	56	-	-
O=[N+]([O-])c1cc(CN2CCN(c3ccccc3)CC2)c(O)c2ncccc12	-	58	-	-
Cc1cc2nc(-c3ccc(SCc4ccc(C#N)cc4)nc3)[nH]c2cc1C	-	56	-	-
COc1ccc2nc(C)cc(N/N=C/c3ccccc3)c2c1	.	.	.	-
Nc1ccc(N)c(C(=O)O)c1	-	-	-	47
Cc1ccnc(N2C(=O)c3cccc4c([N+](=O)[O-])ccc(c34)C2=O)c1	-	63.7	-	-
CC(C)CC#Cc1cnc2c(c1)C(=O)N([C@@H](C)CO)C[C@@H](C)[C@@H](CN(C)Cc1ccccc1)O2	.	.	.	-
O=C(Nc1nc2cc3c(cc2s1)OCCO3)c1ccc([N+](=O)[O-])o1	-	59	-	-
O=C(C[C@@H]1C=C[C@H](NC(=O)NC2CCCCC2)[C@H](CO)O1)NCc1ccc(F)cc1	.	.	.	-
Cc1nccn1CC(=O)N/N=C/c1ccccc1O	-	-	-	74
COCCCNC(=S)N(CCCN(C)C)Cc1cc2cc3c(cc2[nH]c1=O)OCCO3	-	-	-	-
CCCC(=O)NC(c1ccco1)c1c(O)ccc2ccccc12 (centres undefined)	-	-	-	-
CC(C)NC(=S)NN=C1c2ccccc2-c2ccccc21	-	-	26	-
COCCn1c(-c2ccc(Br)cc2)csc1=Nc1cccnc1	-	.	.	-
Cc1ccc(CC(=O)Nc2ncc([N+](=O)[O-])s2)cc1	-	69	-	-
CC(C)(C)c1ccc(NC(=O)Nc2ccc(F)cc2)cc1	-85	-	-	-
O=C(NC1=NCCS1)C1CCN(S(=O)(=O)c2cc([N+](=O)[O-])ccc2Cl)CC1	.	.	.	-
COc1ccc(OC)c(C2C(C(=O)c3ccccc3)=C(C)Nc3nc4ccccc4n32)c1 (centres undefined)	-	69	-	-
CC(=O)c1sc2nc(-c3ccccc3)cc(C)c2c1N	-	56	-	-
C[C@@H]1CN([C@H](C)CO)C(=O)c2cc(NC(=O)Nc3cccc4ccccc34)ccc2O[C@@H]1CN(C)S(=O)(=O)c1ccc(Cl)cc1	.	.	.	-
COc1ccc2nc(C)cc(Nc3ccc(N4CCN(C)CC4)cc3)c2c1	-	-	-	-
Cc1ccc(OCC(=O)N/N=C/c2cccc3cccnc23)cc1	-	-	-	64
CCC(=O)Nc1nc2ccccc2n1Cc1ccccc1Cl	-	-	-	.
O=C(N/N=C/c1c(O)n(-c2ccc(Cl)cn2)c(=O)c2ccccc12)C1CC1	-	-	-	68
SMILES	AI-2 QS mod	T cruzi repl	HIF act	ARNT-TACC3 inh
O=C(Cc1ccccc1)Nc1cccc(N2C(=O)C=CC2=O)c1	-88	-	-	-
COc1ccc(CCNC(=O)C2CCCN(S(C)(=O)=O)C2)cc1OC (centres undefined)	-292	-	-	-
COc1ccc(C#Cc2ccc3c(c2)[C@]2(C(=O)N3)[C@H](c3ccc(O)cc3)N3[C@H](c4ccccc4)[C@H](c4ccccc4)OC(=O)[C@H]3[C@@H]2C(=O)N2CCc3cc(OC)c(OC)cc3C2)cc1	.	.	.	-
CCCNC(=O)N[C@@H]1C=C[C@@H](CC(=O)NC2CCCCC2)O[C@H]1CO	.	.	.	-
O=C(O)c1cccc(CSc2nnc(-c3cccnc3)o2)c1	-	-	-	-
CN(C)C(=O)c1cccc(-c2cccc(-c3nc(C(=O)NCc4ccccc4)cc4c3[C@@H](CCO)N([S@](=O)C(C)(C)C)C4)c2)c1	.	.	.	-
O=[N+]([O-])c1cc(Cl)c2cccnc2c1O	?	-	-	46

High-throughput results as filed in PubChem.
